Data taken from ChEMBL document CHEMBL2401619, “Novel small molecule inhibitors targeting the "switch region" of bacterial RNAP: structure-based optimization of a virtual screening hit” (Eur J Med Chem, 2013).
≈ marks a conversion by molar mass, not a printed value.

Columns and labels:
Escherichia coli [1] = assay: Antibacterial activity against Escherichia coli expressing ToLC mutant assessed as growth inhibiiton after 18 hrs; type: functional
Outline: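 E. coli TolC (efflux-defective) in LB, start OD600 0.03, compounds predissolved in DMSO (max 1% final); serial dilutions, final 0.02–100 µg/mL, each concentration in duplicate. OD read at compound addition and after 18 h at 37 °C, 50 rpm. MIC = lowest concentration with no detectable growth; mean of two independent runs (three if MIC < 10 µg/mL).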

Escherichia coli [2] = assay: Inhibition of Escherichia coli RNAP assessed as incorporation of [5,6-3H]UTP at 25 uM preincubated for 10 mins followed by DNA template and ATP, CTP, GTP, UTP, [5,6-3H]UTP addition measured after 10 mins by scintillation counting analysis relative to control
Outline: (§1)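 Purchased E. coli RNAP holoenzyme (1 unit, 0.5 µg) with 40 mM Tris-HCl pH 7.5, 150 mM KCl, 10 mM MgCl2, 10 mM DTT, 0.1% CHAPS, RNase inhibitor and compound in 2% DMSO final, preincubated 10 min at 25 °C. Reaction started with religated pcDNA3.1 template (3500 ng), 400 µM ATP/CTP/GTP, 100 µM UTP and 60 nCi [3H]-UTP, then run 10 min at 37 °C. TCA-precipitated RNA counted by scintillation and compared with DMSO controls.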

Staphylococcus aureus = assay: Antibacterial activity against Staphylococcus aureus subsp. aureus Newman assessed as growth inhibiiton after 18 hrs; type: functional
Outline: (§2)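 Broth dilution in LB, start OD600 0.03, compounds predissolved in DMSO (max 1% final), serial dilutions 0.02–100 µg/mL tested in duplicate. Incubation 18 h, 37 °C, 50 rpm (200 rpm for PAO1). OD read at start and after incubation. MIC is the lowest concentration with no detectable growth. Values are means of two independent runs, three if MIC <10 µg/mL.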

Pseudomonas aeruginosa = assay: Antibacterial activity against Pseudomonas aeruginosa PAO1 assessed as growth inhibiiton after 18 hrs; type: functional; conditions: PAO1, 18 h; outline: as §2
Escherichia coli [3] = assay: Antibacterial activity against Escherichia coli K-12 assessed as growth inhibiiton after 18 hrs; type: functional; conditions: K-12, 18 h; outline: as §2
[4] = Antibacterial activity against Bacillus subtilis subsp. subtilis assessed as growth inhibiiton after 18 hrs; type: functional; outline: as §2
[5] = Inhibition of Escherichia coli RNAP assessed as incorporation of [5,6-3H]UTP preincubated for 10 mins followed by DNA template and ATP, CTP, GTP, UTP, [5,6-3H]UTP addition measured after 10 mins by scintillation counting analysis; outline: as §1
Escherichia coli [6] = assay: Inhibition of Escherichia coli RNAP assessed as incorporation of [5,6-3H]UTP at 100 uM preincubated for 10 mins followed by DNA template and ATP, CTP, GTP, UTP, [5,6-3H]UTP addition measured after 10 mins by scintillation counting analysis relative to control; outline: as §1

SMILES | MIC (Escherichia coli [1]) | inhibition (Escherichia coli [2]) | MIC (Staphylococcus aureus) | MIC (Pseudomonas aeruginosa) | MIC (Escherichia coli [3]) | MIC [4] | IC50 [5] | pIC50 [5] | inhibition (Escherichia coli [6])
CCN(Cc1ccccc1)C(=O)Nc1cc(-c2ccc(Cl)cc2)sc1C(=O)OC | > 25 µg/mL | 2% |  |  |  |  |  |  | 
CCN(Cc1ccccc1)C(=O)Nc1cc(-c2ccc(Cl)cc2Cl)sc1C(=O)O | 8 µg/mL (≈ 17.8 µM) |  | 12 µg/mL (≈ 26.7 µM) | > 50 µg/mL | > 50 µg/mL | 10 µg/mL (≈ 22.3 µM) | 32 µM | 4.49 | 
CCN(Cc1ccccc1)C(=O)Nc1cc(-c2ccc(C#N)cc2)sc1C(=O)O | 25 µg/mL (≈ 61.7 µM) |  |  |  |  |  | 133 µM | 3.88 | 
CCCCCCNC(=O)Nc1cc(-c2ccc(Cl)c(Cl)c2)sc1C(=O)O | > 25 µg/mL |  |  |  |  |  | 19 µM |  | 
CCN(Cc1ccccc1)C(=O)Nc1cc(-c2ccc(Cl)c(CCCCNC(=O)OC)c2)sc1C(=O)O | 25 µg/mL (≈ 45.9 µM) |  |  |  |  |  | 20 µM |  | 
CCN(Cc1ccccc1)C(=O)Nc1cc(-c2ccc(OC(F)(F)F)cc2)sc1C(=O)O | 21 µg/mL (≈ 45.2 µM) |  | 9 µg/mL (≈ 19.4 µM) | > 100 µg/mL | > 100 µg/mL | 20 µg/mL (≈ 43.1 µM) | 45 µM | 4.35 | 
O=C(Nc1ccccc1)Nc1cc(-c2ccc(Cl)c(Cl)c2)sc1C(=O)O | 12 µg/mL (≈ 29.5 µM) |  | 6 µg/mL (≈ 14.7 µM) | > 50 µg/mL | > 50 µg/mL | 12 µg/mL (≈ 29.5 µM) | 25 µM |  | 
CN(Cc1ccccc1)C(=O)Nc1cc(-c2ccc(Cl)c(Cl)c2)sc1C(=O)O | 5 µg/mL (≈ 11.5 µM) |  |  |  |  |  |  |  | 12%
CCN(Cc1ccccc1)C(=O)Nc1cc(-c2ccc(C)cc2)sc1C(=O)O | 21 µg/mL (≈ 53.2 µM) |  |  |  |  |  | 137 µM | 3.86 | 
CCCC/C(C)=C/C=C(\C)C(=O)c1c(O)cc([C@H](C)CC/C=C/NC(=O)OC)oc1=O [MYXOPYRONIN B] | 0.8 µg/mL (≈ 1.85 µM) |  | 0.5 µg/mL (≈ 1.16 µM) | > 25 µg/mL | > 25 µg/mL | 0.9 µg/mL (≈ 2.09 µM) | 0.35 µM |  | 
CCCCN(Cc1ccccc1)C(=O)Nc1cc(-c2ccc(Cl)c(Cl)c2)sc1C(=O)O | > 50 µg/mL |  | > 50 µg/mL | > 50 µg/mL | > 50 µg/mL | > 50 µg/mL | 9 µM |  | 
CCN(C(=O)Nc1cc(-c2ccc(Cl)c(Cl)c2)sc1C(=O)O)c1ccccc1 | 16 µg/mL (≈ 36.8 µM) |  |  |  |  |  | 36 µM |  | 
CCN(Cc1ccccc1)C(=O)Nc1cc(-c2ccc([N+](=O)[O-])cc2)sc1C(=O)O | 23 µg/mL (≈ 54.1 µM) |  |  |  |  |  | 73 µM | 4.14 | 
CC(C)NC(=O)Nc1cc(-c2ccc(Cl)c(Cl)c2)sc1C(=O)O | 15 µg/mL (≈ 40.2 µM) |  |  |  |  |  |  |  | 26%
CCCCN(C(=O)Nc1cc(-c2ccc(Cl)c(Cl)c2)sc1C(=O)O)c1ccccc1 | > 25 µg/mL |  |  |  |  |  | 14 µM |  | 
CO[C@H]1/C=C/O[C@@]2(C)Oc3c(C)c(O)c4c(O)c(c(/C=N/N5CCN(C)CC5)c(O)c4c3C2=O)NC(=O)/C(C)=C\C=C\[C@H](C)[C@H](O)[C@@H](C)[C@@H](O)[C@@H](C)[C@H](OC(C)=O)[C@@H]1C [RIFAMPIN] | 5 µg/mL (≈ 6.08 µM) |  | 0.02 µg/mL (≈ 0.0243 µM) | 13 µg/mL (≈ 15.8 µM) | 7 µg/mL (≈ 8.51 µM) | 4.8 µg/mL (≈ 5.83 µM) | 0.03 µM |  | 
CCN(Cc1ccccc1)C(=O)Nc1cc(-c2ccc(OC)cc2)sc1C(=O)O | 15 µg/mL (≈ 36.5 µM) |  |  |  |  |  | 240 µM | 3.62 | 
CCN(Cc1ccccc1)C(=O)Nc1cc(-c2ccc(C(F)(F)F)cc2)sc1C(=O)O | 21 µg/mL (≈ 46.8 µM) |  |  |  |  |  | 51 µM | 4.29 | 
CCCCN(CCc1ccccc1)C(=O)Nc1cc(-c2ccc(Cl)c(Cl)c2)sc1C(=O)O | > 25 µg/mL |  |  |  |  |  | 7 µM |  | 

SMILES | MIC (Escherichia coli [1]) | inhibition (Escherichia coli [2]) | MIC (Staphylococcus aureus) | MIC (Pseudomonas aeruginosa) | MIC (Escherichia coli [3]) | MIC [4] | IC50 [5] | pIC50 [5] | inhibition (Escherichia coli [6])
CCCCNC(=O)Nc1cc(-c2ccc(Cl)c(Cl)c2)sc1C(=O)O | 13 µg/mL (≈ 33.6 µM) |  |  |  |  |  | 91 µM |  | 
CCN(Cc1ccccc1)C(=O)Nc1cc(-c2cccc(C(F)(F)F)c2)sc1C(=O)O | 38 µg/mL (≈ 84.7 µM) |  |  |  |  |  | 53 µM | 4.28 | 
CCCN(CCc1ccccc1)C(=O)Nc1cc(-c2ccc(Cl)c(Cl)c2)sc1C(=O)O | > 25 µg/mL |  |  |  |  |  | 12 µM |  | 
O=C(NCc1ccccc1)Nc1cc(-c2ccc(Cl)c(Cl)c2)sc1C(=O)O | 10 µg/mL (≈ 23.7 µM) |  |  |  |  |  | 45 µM |  | 
O=C(NCCc1ccccc1)Nc1cc(-c2ccc(Cl)c(Cl)c2)sc1C(=O)O | 8 µg/mL (≈ 18.4 µM) |  | 6 µg/mL (≈ 13.8 µM) | > 25 µg/mL | > 25 µg/mL | 7 µg/mL (≈ 16.1 µM) | 26 µM |  | 
CN(C(=O)Nc1cc(-c2ccc(Cl)c(Cl)c2)sc1C(=O)O)c1ccccc1 | 9 µg/mL (≈ 21.4 µM) |  |  |  |  |  | 45 µM |  | 
CCN(Cc1ccccc1)C(=O)Nc1cc(-c2cc(Cl)ccc2Cl)sc1C(=O)O | 9 µg/mL (≈ 20 µM) |  |  |  |  |  | 35 µM | 4.46 | 
CCCCCNC(=O)Nc1cc(-c2ccc(Cl)c(Cl)c2)sc1C(=O)O | 10 µg/mL (≈ 24.9 µM) |  | > 25 µg/mL | > 25 µg/mL | > 25 µg/mL | 8 µg/mL (≈ 19.9 µM) | 35 µM |  | 
O=C(O)c1sc(-c2ccc(Cl)c(Cl)c2)cc1NC(=O)N(Cc1ccccc1)Cc1ccccc1 | > 25 µg/mL |  | 3 µg/mL (≈ 5.87 µM) | > 25 µg/mL | > 25 µg/mL | > 25 µg/mL | 6 µM |  | 
NC(=O)Nc1cc(-c2ccc(Cl)c(Cl)c2)sc1C(=O)O | > 25 µg/mL |  |  |  |  |  |  |  | 26%
CC(C)(C)OC(=O)c1c(NC(=O)Nc2ccccc2)sc2c1CCCCCC2 | 33 µg/mL (≈ 82.4 µM) |  |  |  |  |  |  |  | 4%
O=C(Nc1ccccc1)Nc1sc2c(c1C(=O)O)CCCCCC2 | > 25 µg/mL | 3% |  |  |  |  |  |  | 
CCN(Cc1ccccc1)C(=O)Nc1cc(-c2ccc(Cl)c(C(F)(F)F)c2)sc1C(=O)O | 12 µg/mL (≈ 24.8 µM) |  | 5 µg/mL (≈ 10.4 µM) | > 50 µg/mL | > 50 µg/mL | 20 µg/mL (≈ 41.4 µM) | 21 µM | 4.68 | 
CCN(Cc1ccccc1)C(=O)Nc1cc(-c2cccc([N+](=O)[O-])c2)sc1C(=O)O | 22 µg/mL (≈ 51.7 µM) |  |  |  |  |  | 80 µM | 4.1 | 
CCCN(Cc1ccccc1)C(=O)Nc1cc(-c2ccc(Cl)c(Cl)c2)sc1C(=O)O | > 25 µg/mL |  |  |  |  |  | 14 µM |  | 
CCN(Cc1ccccc1)C(=O)Nc1cc(-c2ccc(Cl)cc2)sc1C(=O)O | 11 µg/mL (≈ 26.5 µM) |  |  |  |  |  | 75 µM | 4.12 | 
CCN(Cc1ccccc1)C(=O)Nc1cc(-c2cc(Cl)cc(Cl)c2)sc1C(=O)O |  |  |  |  |  |  | 25 µM | 4.6 | 
CCN(Cc1ccccc1)C(=O)Nc1cc(-c2ccccc2)sc1C(=O)O | 17 µg/mL (≈ 44.7 µM) |  |  |  |  |  | 292 µM | 3.52 | 
